From ChEMBL document CHEMBL1143990, “Design, synthesis and evaluation of antiinflammatory, analgesic and ulcerogenicity studies of novel S-substituted phenacyl-1,3,4-oxadiazole-2-thiol and Schiff bases of diclofenac acid as nonulcerogenic derivatives” (Bioorg Med Chem, 2008)

What was measured:
Rattus norvegicus [1] = test: Antiinflammatory activity against carrageenan-induced paw edema in orally dosed Wistar rat after 2 hrs relative to control; format: functional
Summary of the method: (§1)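 Wistar rats of either sex, 100–120 g, fasted 24 h with water available. Compounds were suspended in 1% aqueous CMC and given orally 1 h before 0.1 mL of freshly prepared 1.0% w/v carrageenan was injected subplantar into the right hind paw. Paw volume was measured before and after carrageenan. Change in paw volume is mean ± SD versus vehicle control, by one-way ANOVA with Dunnett's test.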

Rattus norvegicus [2] = test: Antiinflammatory activity against carrageenan-induced paw edema in orally dosed Wistar rat after 3 hrs relative to control; format: functional; summary of the method: as §1
Rattus norvegicus [3] = test: Antiinflammatory activity against carrageenan-induced paw edema in orally dosed Wistar rat after 1 hr relative to control; format: functional; summary of the method: as §1
Rattus norvegicus [4] = test: Induction of gastric ulcer in orally dosed Wistar rat assessed as stomach mucosal damage; format: organism-based; conditions: in vivo, po
Summary of the method: (§2)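 Wistar rats of either sex (100–120 g), kept at 25 °C and 50% relative humidity on a 12 h light/dark cycle, fasted 24 h with water ad libitum. Compounds were suspended in 1% aqueous CMC and given orally; controls received vehicle. Ulceration was induced in a stress model with added cold stress. Gastric mucosa was scored, with severity index = treated mean score minus control mean. Ratio of ulcerated animals recorded. Mean ± SEM; one-way ANOVA with Dunnett's test. Tissue examined after H&E staining.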

Mus musculus = test: Analgesic activity against acetic acid-induced writhing in Swiss Albino mouse at 10 mg/kg, po after 25 mins relative to control; format: functional
Summary of the method: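 Mice given compounds orally at 10 mg/kg, suspended in 1% aqueous sodium carboxymethyl cellulose. Vehicle-only controls were run. Acetic acid was used to induce writhing. Writhes were counted over 25 min after treatment and reported as mean ± SEM. Percent inhibition was calculated versus the vehicle control.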

Rattus norvegicus [5] = test: Gastric-ulcerogenic effect in Wistar rat at 30 mg/kg, po; format: ADME, organism-based; design: dose 30 mg/kg, route oral; conditions: in vivo; summary of the method: as §2
Rattus norvegicus [6] = test: Gastric-ulcerogenic effect in Wistar rat at 50 mg/kg, po; format: ADME, organism-based; design: dose 50 mg/kg, route oral; conditions: in vivo; summary of the method: as §2
Rattus norvegicus [7] = test: Gastric-ulcerogenic effect in Wistar rat at 10 mg/kg, po; format: ADME, organism-based; design: dose 10 mg/kg, route oral; conditions: in vivo; summary of the method: as §2

| Compound | Inhibition (Rattus norvegicus [1]) [%] | Inhibition (Rattus norvegicus [2]) [%] | Inhibition (Rattus norvegicus [3]) [%] | Activity (Rattus norvegicus [4]) | inhibition in vivo at 10 mg/kg (Mus musculus) [%] | Activity (Rattus norvegicus [5]) | Activity (Rattus norvegicus [6]) | Activity (Rattus norvegicus [7]) | UI (Rattus norvegicus [5]) | UI (Rattus norvegicus [7]) |
| --- | --- | --- | --- | --- | --- | --- | --- | --- | --- | --- |
| Cc1ccc(/C=N/NC(=O)Cc2ccccc2Nc2c(Cl)cccc2Cl)cc1 | 43.09 | 68.62 | 20.99 | – | – | – | – | – | – | – |
| O=C(Cc1ccccc1Nc1c(Cl)cccc1Cl)N/N=C/c1ccccc1Cl | 40.2 | 60.99 | 13.54 | – | – | – | – | – | – | – |
| COc1ccc(/C=N/NC(=O)Cc2ccccc2Nc2c(Cl)cccc2Cl)cc1 | 51.88 | 73.36 | 27.21 | Non-toxic | 53.9 | Non-toxic | Non-toxic | Non-toxic | – | – |
| COc1cc(/C=N/NC(=O)Cc2ccccc2Nc2c(Cl)cccc2Cl)cc(OC)c1OC | 50.97 | 71.93 | 29.11 | – | – | – | – | – | – | – |
| O=C(CSc1nnc(Cc2ccccc2Nc2c(Cl)cccc2Cl)o1)c1ccc(O)cc1 | 48.91 | 71.99 | 31.55 | – | 68.2 | – | – | – | – | – |
| COc1cccc(C(=O)CSc2nnc(Cc3ccccc3Nc3c(Cl)cccc3Cl)o2)c1 | 52.09 | 74.23 | 23.8 | Non-toxic | 66.9 | Non-toxic | Non-toxic | Non-toxic | – | – |
| O=C(Cc1ccccc1Nc1c(Cl)cccc1Cl)N/N=C/c1ccc(Br)cc1 | 51.72 | 80.07 | 30.53 | Non-toxic | 68.7 | Non-toxic | Non-toxic | Non-toxic | – | – |
| O=C(CSc1nnc(Cc2ccccc2Nc2c(Cl)cccc2Cl)o1)c1ccc([N+](=O)[O-])cc1 | 45.64 | 67.19 | 20.99 | – | – | – | – | – | – | – |
| O=C(Cc1ccccc1Nc1c(Cl)cccc1Cl)N/N=C/c1ccccc1O | 46.96 | 72.88 | 31.38 | Non-toxic | 60.5 | Non-toxic | Non-toxic | Non-toxic | – | – |
| O=C(Cc1ccccc1Nc1c(Cl)cccc1Cl)N/N=C/C=C/c1ccccc1 | 48.81 | 72.76 | 32.28 | – | 45.3 | – | – | – | – | – |
| O=C(CSc1nnc(Cc2ccccc2Nc2c(Cl)cccc2Cl)o1)c1cccc(O)c1 | 44.53 | 69.89 | 17.94 | – | – | – | – | – | – | – |
| O=C(CSc1nnc(Cc2ccccc2Nc2c(Cl)cccc2Cl)o1)c1cccc([N+](=O)[O-])c1 | 49.47 | 60.39 | 28.34 | – | – | – | – | – | – | – |
| O=C(CSc1nnc(Cc2ccccc2Nc2c(Cl)cccc2Cl)o1)c1ccc(Br)cc1 | 45.16 | 71.05 | 26.02 | – | 55 | – | – | – | – | – |
| O=C(Cc1ccccc1Nc1c(Cl)cccc1Cl)N/N=C/c1ccc(F)cc1 | 41.35 | 60.34 | 16.64 | – | – | – | – | – | – | – |
| COc1ccc(C(=O)CSc2nnc(Cc3ccccc3Nc3c(Cl)cccc3Cl)o2)cc1OC | 48.63 | 72.63 | 23.43 | Non-toxic | 51.4 | Non-toxic | Non-toxic | Non-toxic | – | – |
| CN(C)c1ccc(/C=N/NC(=O)Cc2ccccc2Nc2c(Cl)cccc2Cl)cc1 | 48.75 | 69.39 | 28.2 | – | – | – | – | – | – | – |
| O=C(Cc1ccccc1Nc1c(Cl)cccc1Cl)N/N=C/c1cccc([N+](=O)[O-])c1 | 47.02 | 69.79 | 20.87 | – | – | – | – | – | – | – |
| O=C(Cc1ccccc1Nc1c(Cl)cccc1Cl)N/N=C/c1ccc(O)cc1 | 38.14 | 70.94 | 16.28 | – | – | – | – | – | – | – |
| O=C(CSc1nnc(Cc2ccccc2Nc2c(Cl)cccc2Cl)o1)c1ccc(Cl)c(Cl)c1 | 52.26 | 60.39 | 30.46 | – | – | – | – | – | – | – |
| O=C([O-])Cc1ccccc1Nc1c(Cl)cccc1Cl.[Na+] [DICLOFENAC SODIUM] | 48.99 | 71.3 | 28.69 | – | 64.7 | – | – | – | 2.1 | 1.8 |
